Bioassay records from PubChem BioAssay.
Many of the other results were omitted from the sample, so hits are more common in it than they were.
Diaphorase act: diaphorase activation or chemical reduction counter-screen. Diaphorase/resazurin coupled assay, resorufin fluorescence, 16 min; active compounds read high; 1 = vehicle wells, 0 = NADH-free wells. activation factor at 20 µM. 190,000 tested, 0.005% active. AID 1229;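 active means diaphorase activity raised at least twofold by the compound at 20 µM; inactive means activation factor below 2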
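Assay system: bacterial diaphorase enzyme (C. kluyveri) / Input: enzyme 0.07 U/mL final / Medium: 50 mM HEPES pH 7.4 with 4.542 mM MgCl2, 0.005% Tween 20 / Doses: single compound dose of 20 µM, 1% DMSO final / Incubation: 16 min enzyme reaction, ambient temperature / Signal: fluorescence, excitation 544 nm and emission 590 nm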
PfGluPho inh: PfG6PD (Plasmodium falciparum) enzyme inhibition; AID 504690; PfGluPho enzyme, NADPH resazurin-diaphorase fluorescence; inhibition, % at 20 µM; 350,000 tested, 0.78% active;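 active means inhibition reaching at least a set limit at 20 µM in the primary screen, cut at about 59% in these data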
G6PDH CS: counter-screen for G6PDH assay hits: L. mesenteroides G6PDH inhibition. inhibition, % at 5 µM. 200,000 tested, 0.12% active. Purified L. mesenteroides G6PDH, diaphorase/resazurin coupled fluorescence, 45 min
DTT redox prof: compounds producing H2O2 with reducing agent – biochemical, NIH compound library profiling, artefact control for MLSCN library redox annotation, primary screen | DTT-dependent redox cycling H2O2, phenol red/HRP absorbance; 100% = 100 µM peroxide control, 0% = buffer | activation, % at 10 µM | 200,000 tested, 0.03% active | AID 878;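 active means activation of at least 50% relative to the plate's high and low controls in the primary single-dose screen; inactive means activation below 50%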;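 further: compound incubated with DTT at 0.8 mM final as the reducing agent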
Lmaj promast: inhibitors of Leishmania major promastigote growth; inhibition, % at 10 µM; Leishmania major promastigotes, resazurin fluorescence viability; 200,000 tested, 9% active;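 further: promastigotes grown with compound for 44 hours at 28 °C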
Diaph inh CS: diaphorase inhibition or chemical oxidation counter-screen; diaphorase resazurin-to-resorufin fluorescence, NADH, 16 min; bacterial (C. kluyveri) enzyme, not human; inhibition, % at 20 µM; 190,000 tested, 0.69% active;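 active means primary screen inhibition at 20 µM above a set limit, cut at about 50% in these data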
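Test system: bacterial diaphorase enzyme (C. kluyveri); Quantity: 0.14 U/mL diaphorase, enzyme working solution; Times: reaction incubation of 16 min at room temperature; Measured by: fluorescence of resorufin formed from resazurin, Ex 544/Em 590 nm; Benchmarks: positive control minus NADH, DMSO neutral control.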
Each line names hits and unclear results; the compound was inactive in the other large screens. Unless noted, no stated cut-off is given here; in the data, active means inhibition above about 50%; inactive means the rest.

Cc1nn(Cc2ccc(Cl)c(Cl)c2)c(C)c1NC(=O)c1cc(-c2ccc3c(c2)OCO3)on1	Lmaj promast 77
Cc1ccccc1NC(=O)c1cc(C(=O)c2cc(Cl)ccc2O)cn(-c2ccccc2C)c1=O	Lmaj promast 60.9
CCOc1ccc(-c2nnn(CC(=O)NCCc3c[nH]c4ccccc34)n2)cc1	Lmaj promast 94
CCCC(=O)NC(Nc1cccc(C(F)(F)F)c1)C(Cl)(Cl)Cl (stereo not given)	none
CCCCc1ccc(C2C3=C(CC(C)(C)CC3=O)NC3=C2C(=O)c2ccccc23)cc1 (stereo not given)	Lmaj promast 99
COc1nc(Nc2ccc([N+](=O)[O-])cc2)nc(NC(C)C)n1	Lmaj promast 97.5
C(/CCc1ccccc1)=N\Nc1nc2ccccc2[nH]1	Lmaj promast 67.2
CC1=CC(C)(C)Nc2ccc(OS(=O)(=O)c3ccc(C)cc3)cc21	Lmaj promast 94, Diaph inh CS 50
Cc1cc(=O)[nH]c(SCC(=O)NC2CCCc3ccccc32)n1 (stereo not given)	none (no result: Diaphorase act, G6PDH CS, DTT redox prof, Lmaj promast, Diaph inh CS)
CC1Oc2ccccc2N(Cc2ccc(F)cc2)C1=O (stereo not given)	none (no result: Diaphorase act, G6PDH CS, DTT redox prof, Lmaj promast, Diaph inh CS)
COc1ccc(N2CCN(C(=O)C3CCN(C(=O)c4ccc([N+](=O)[O-])cc4)CC3)CC2)cc1	none (no result: Diaphorase act, G6PDH CS, DTT redox prof, Lmaj promast, Diaph inh CS)
COc1ccc(C(=O)CSc2nnc(CN3CCCCC3)n2-c2ccc(F)cc2)cc1OC	Lmaj promast 90
CC1(C)C[C@H]2C3=CCC4[C@@]5(C)CC[C@H](O)[C@@](C)(CO)C5CC[C@@]4(C)[C@]3(C)C[C@@H](O)[C@@]2(CO)[C@@H](O)[C@@H]1O (stereo not given in full)	none (no result: Diaphorase act, G6PDH CS, DTT redox prof, Lmaj promast, Diaph inh CS)
COc1ccc(CCn2c(-c3cc([N+](=O)[O-])cc([N+](=O)[O-])c3)nc3nc4ccccc4nc32)cc1	Lmaj promast 88.9
CC1=C(C(=O)N(C)C)CC(CC(=O)NCC2CCCCC2)C(=O)N1Cc1ccccc1 (stereo not given)	none (no result: Diaphorase act, G6PDH CS, DTT redox prof, Lmaj promast, Diaph inh CS)
O=C1NC(c2ccc3c(c2)OCO3)Nc2ccccc21 (stereo not given)	none
COc1ccc(CCN(C(=O)C(F)(F)F)C(C(=O)NC2CCCC2)c2cccs2)cc1OC (stereo not given)	Lmaj promast 59
Cc1cccc(N2CCN(C(c3ccccc3)c3nnnn3C(C)(C)C)CC2)c1C (stereo not given)	none
CCOc1ccsc1C(=O)OC	none (no result: Diaphorase act, G6PDH CS, DTT redox prof, Lmaj promast, Diaph inh CS)
O=C(NCC(c1cccnc1)N1CCN(c2ccccc2)CC1)c1ccco1 (stereo not given)	Lmaj promast 89.3 (no result: Diaphorase act, G6PDH CS, Diaph inh CS)
Cc1ccc(/C=N/N2CCN(c3ccncc3S(=O)(=O)N3CCCCC3)CC2)cc1	Lmaj promast 67
O=c1c2ccccc2nc(SCc2nc(-c3ccccc3)no2)n1-c1ccc(F)cc1	Lmaj promast 87.2
COc1ccc(Cc2nnc(SCC(=O)NC3(C#N)CCCCC3)n2N)cc1	none (no result: Diaphorase act, G6PDH CS, DTT redox prof, Lmaj promast, Diaph inh CS)
CC(=O)C1=C(C)Nc2ncnn2C1c1ccccc1F (stereo not given)	none (no result: Diaphorase act, G6PDH CS, DTT redox prof, Lmaj promast, Diaph inh CS)
O=C(COc1ccccc1)c1cn(CC(=O)N2CCCC2)c2ccccc12	Diaph inh CS 94
Cc1cc(=O)[nH]c(SCC(=O)NC2CCCCC2)n1	none (no result: Diaphorase act, G6PDH CS, DTT redox prof, Lmaj promast, Diaph inh CS)
CCOc1ccc(S(=O)(=O)N(CC)CC(=O)NCc2ccncc2)cc1	none (no result: Diaphorase act, G6PDH CS, DTT redox prof, Lmaj promast, Diaph inh CS)
CCOC(=O)N1CCN(C(=O)c2cc3cc(Cl)ccc3[nH]2)CC1	none (no result: Diaphorase act, G6PDH CS, DTT redox prof, Lmaj promast, Diaph inh CS)
CCN1CCN(C(=O)C2CCN(Cc3nc(-c4cccc(Cl)c4)oc3C)CC2)CC1	Lmaj promast 66
O=C(CCN1CCN(Cc2ccccc2)CC1)Nc1ccc(OCc2ccccc2)cc1	none
CCS(=O)(=O)Nc1ccc2[nH]c(=O)[nH]c2c1	none
Cc1cc(O)c(/C=N/Nc2ccccc2Cl)c(=O)o1	none
CCOC(=O)c1c(C)n(C)c2ccc(OC(=O)c3ccoc3)cc12	none
COc1ccc(NS(=O)(=O)c2cccc(C(=O)N/N=C(\C)c3ccc(-n4ccnc4)cc3)c2)cc1	none
CC(C)[C@H](Nc1ccc(S(=O)(=O)N2CCOCC2)cc1[N+](=O)[O-])C(=O)OCC(=O)N(C(C)C)C(C)C	Lmaj promast 82
CC(C)N1CCC(N2CCN(C3CCCC3)CC2CCO)CC1 (stereo not given)	none
COc1cc([N+](=O)[O-])ccc1NC(=O)Cn1ccsc1=N	none
COc1cnc(-c2ccccn2)nc1Oc1ccc(Cl)c2ccccc12	Lmaj promast 100
CC(Oc1ccc(F)cc1)C(=O)Nc1cc(S(=O)(=O)N2CCCCC2)ccc1N1CCOCC1 (stereo not given)	none (no result: Diaphorase act, G6PDH CS, DTT redox prof, Lmaj promast, Diaph inh CS)
CC(C)[C@H](NC(=O)C1CC(=O)N(c2ccc3c(c2)OCO3)C1)C(=O)NC1CCCC1 (stereo not given in full)	none (no result: Diaphorase act, G6PDH CS, DTT redox prof, Lmaj promast, Diaph inh CS)
Cc1[nH]n2c(=O)cc(C(C)(C)C)nc2c1-c1ccccc1	Lmaj promast 99
O=C(NCc1ccccc1)C(=O)NCC(c1ccco1)N1CCN(c2ccccc2F)CC1 (stereo not given)	none
O=C(c1ccccc1)C(C(=O)N1CCc2ccccc2C1)n1ccccc1=O (stereo not given)	Lmaj promast 73
CCC(C(=O)Nc1sc(C(N)=O)c(C)c1C(=O)OC)c1ccccc1 (stereo not given)	none
COc1cccc(N/C(N)=N/c2nc(C(F)(F)F)cc(=O)[nH]2)c1	none
O=C(NNc1c2ccccc2nc2ccccc12)c1cccc(O)c1	Lmaj promast 89.8
COc1ccc(C(=O)Nc2nc3c(s2)CCCC3)cc1S(=O)(=O)N1CCCc2ccccc21	Lmaj promast 97
Cc1oc(-c2ccccc2F)nc1CSCC(=O)NC1CCC(C)CC1 (stereo not given)	none (no result: Diaphorase act, G6PDH CS, DTT redox prof, Lmaj promast, Diaph inh CS)
CCC(C)(C)c1ccc(OCCCC[n+]2cccc(C)c2)c(C(C)(C)CC)c1	Lmaj promast 100
CC1=C(C(=O)OCc2ccccc2)C(c2ccc(Cl)cc2)NC(=O)N1CCCC(=O)O (stereo not given)	none (no result: Diaphorase act, G6PDH CS, DTT redox prof, Lmaj promast, Diaph inh CS)
O=C(O)C(O)C(O)c1nc2ccccc2[nH]1 (stereo not given)	none
Cc1cc(C)n2nc(C(=O)OCC(=O)N(C)CC(=O)Nc3ccccc3Cl)nc2n1	none (no result: Diaphorase act, G6PDH CS, DTT redox prof, Lmaj promast, Diaph inh CS)
CN(C)/C=C1\Oc2ccc3ccccc3c2C1=O	Diaph inh CS 70
Cc1cccc(N2CCN(c3cccc(C)c3)C2c2cccnc2)c1	Lmaj promast 99.2
CCCc1cc(N2CCN(C(=O)c3ccco3)CC2)n2c(nc3ccccc32)c1C#N	Lmaj promast 71
COc1ccc(Cl)cc1N(CC(=O)Nc1ccccc1C(=O)NCc1ccco1)S(C)(=O)=O	Lmaj promast 82.7
O=C(N/N=C/c1ccc([N+](=O)[O-])cc1)c1ccc(COc2ccccc2-c2ccccc2)cc1	Lmaj promast 90
O=C(Nc1ccc(C(=O)OC[C@@H]2CCCN3CCCC[C@H]23)cc1)c1cccc(Br)c1	Lmaj promast 68
Cc1cc(Nc2ccc3c(c2)OCCO3)c2cc(Cl)ccc2n1	Lmaj promast 100.5
Cc1cc(C(=O)Nc2ccc(Cl)cc2)n(-c2ccccc2)n1	none (no result: Diaphorase act, G6PDH CS, DTT redox prof, Lmaj promast, Diaph inh CS)
